# Pf gamet viab: P. falciparum stage V gametocyte viability inhibition; inhibition, % at 10.9 µM; P. falciparum stage V gametocytes, ATP luminescence, 24 h; AID 743093; 150,000 compounds, 0.065% hits;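 active = inhibition above the mean plus 3 SD of compounds within the control limits, set per campaign, cut at about 38% in these data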;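 also: 0% = DMSO wells and 100% = medium only without gametocytes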
# Arbovirus inh: blocks arbovirus infection; AID 1251; 200,000 compounds, 0.37% hits; arbovirus infection cell-based antiviral screen; inhibition, % at 10 µM; in the data active = inhibition above about 30%
# TNF necrop inh: blocks TNF-alpha induced death of Jurkat FADD-/- cells. Jurkat FADD-/- TNF necroptosis rescue, ATP luminescence, 24 h; 0 = TNF only, 100 = no-TNF cells. activation (protection from cell death), % at 10 µM. 220,000 compounds, 0.068% hits. AID 463075;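 active = activation, meaning protection from cell death, of at least 50% relative to plate controls; inactive = activation below 50%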;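 also: necroptosis triggered by 40 ng/mL TNF-alpha added together with compound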
# Lipid droplet: modulators of hepatic lipid droplet formation; inhibition, % at 6.5 µM; 240,000 compounds, 0.4% hits; AML12 mouse hepatocytes, oleate lipid droplets, BODIPY imaging;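 active = lipid droplet intensity inhibited by at least 50%, with more than 500 cells counted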
#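 System: AML12 hepatocytes (mouse). Probe or stimulus: oleic acid at 100 µM to induce lipid droplet formation. Times: overnight treatment with compound plus oleate. Detection: Image-based BODIPY and DAPI two-channel analysis. Evaluation: percent inhibition of filter-corrected integrated lipid droplet intensity per well.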
# L929 necroptosis: L929 zVAD cell death inhibition; L929 zVAD necroptosis rescue, ATP luminescence, 24 h; with zVAD 60 µM; viability rescue, % at 10 µM; 220,000 compounds, 0.38% hits; AID 1377;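 active = activation, scaled between plate controls, above about 75%, limit read from the data; inactive = activation under that limit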;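 also: 0% = zVAD with DMSO and 100% = DMSO alone without zVAD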
# Lipid drop inh: hepatic lipid droplet formation inhibition, confirmed; shares compounds with Lipid droplet; inhibition, % at 5.2 µM; AML12 mouse hepatocytes, BODIPY lipid droplet imaging; droplets induced with 100 µM oleic acid; 870 compounds, 65% hits;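 active = inhibition of lipid droplet metric at least 50%, with more than 300 cells in each of four replicates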;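 also: plate controls were DMSO with oleic acid for no effect and 5 µM Triacsin-C for full effect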
# AML12 tox img: counter-screen for cytotoxicity in AML12 mouse hepatocytes. shares compounds with Lipid droplet. DAPI nuclear morphology cytotoxicity imaging; stronger effect = higher value; cells fed 100 µM oleate overnight. z-score at 5 µM. 870 compounds, 3% hits; in the data active = z-score above about 6.3;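 also: compound exposure lasted overnight at 37 °C before fixation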
# AML12 tox conf: confirmation of cytotoxicity in AML12 mouse hepatocytes; shares compounds with Lipid droplet; AML12 mouse hepatocyte viability, ATP luminescence; cells loaded with 100 µM oleic acid; cytotoxicity, % at 50 µM; 530 tested, under 10 active; AID 463219;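 active = cytotoxicity above 50% in each of four replicates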;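 also: compound exposure lasted overnight at 37 °C before the ATP read; 0% = DMSO-treated cells and 100% = wells with no cells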
# An asterisk follows results filed as active; / = no result given. Most compounds without a hit are left out; they make up all but 0.91% or so of the library.
SMILES,Pf gamet viab,Arbovirus inh,TNF necrop inh,Lipid droplet,L929 necroptosis,Lipid drop inh,AML12 tox img,AML12 tox conf
CCCCC(=O)Nc1nc2ccc3nc(C)sc3c2s1,/,-3.1,6.5,1.3,46.2,/,/,/
CCOC(=O)c1ccc(NC(=O)CSc2nc3c(c(=O)n2-c2ccccc2OC)SCC3)cc1,/,5.0,/,87.0*,/,105.3*,-0.496,2.4
Cc1c(C(=O)N2CCOCC2)c(S(=O)(=O)N2CCN(c3ccc(Cl)cc3)CC2)c(C)n1C,/,/,/,9.7,/,/,/,/
Oc1ccccc1CN1CCN(C(O)(c2ccccc2)c2ccccc2)CC1,-2.2,/,/,/,/,/,/,/
CCCCc1ccc(NC(=O)CSc2nnc(C)c(=O)n2N)cc1,/,/,/,81.2*,/,106.5*,0.437,21.5
Cc1cc(SCC(=O)NC2CCCC2)nc2ccccc12,/,/,/,0.6,/,/,/,/
Cc1ccc([N+](=O)[O-])cc1NC(=O)C(C)Sc1nnc(C)n1CC1CCCO1 (configuration not stated),/,/,/,60.5*,/,17.8,-0.282,/
CCOc1ccc(CCNC(=O)CSCc2ccc(C)cc2)cc1OCC,8.3,-3.8,4.1,88.4*,-0.7,109.1*,-0.82,/
Cc1nn(-c2ccc([N+](=O)[O-])cc2)c2c1C(c1cccc(Br)c1)N1C(=N2)C(=O)Nc2ccccc21 (configuration not stated),/,4.0,-7.7,117.5*,0.5,82.4*,0.122,-5.0
CSc1ccc(CN2CCCC(N3CCN(c4ccccc4)CC3)C2)cc1 (configuration not stated),5.6,/,/,-10.7,/,/,/,/
CCCOc1ccc(C2=NNC(c3cccs3)=Nc3ccc(OC)cc32)cc1,12.9,1.9,4.1,51.9*,0.5,49.8,0.171,/
O=C(CCC(=O)c1ccc(F)cc1)Nc1cccc(S(=O)(=O)Nc2cccc(Cl)c2)c1,-19.2,3.6,2.4,50.7*,1.2,-38.6,0.0233,/
NC(=O)NC(=O)C(Nc1ccc(N2CCCCC2)cc1)c1ccccc1 (configuration not stated),/,/,/,7.4,/,/,/,/
O=C1CC(/C=C/c2ccccc2)=Nc2ccccc2N1,/,-4.3,2.5,3.0,0.3,/,/,/
CC(C)C(=O)Nc1ncc(Cc2ccc(Cl)cc2)s1,-14.4,-11.7,5.3,3.7,3.1,/,/,/
CCOc1cc2c(cc1OCC)C(c1ccccc1)N(c1ccccc1)C(=O)C2 (configuration not stated),-4.0,1.7,2.6,89.4*,0.4,106.8*,-0.327,3.1
O=C(NC(=S)Nc1ccccn1)c1ccc([N+](=O)[O-])cc1,-1.3,-1.9,0.1,2.5,-0.2,/,/,/
CCOc1ccc(CCNC(=O)c2cc3sc(Cl)cc3n2C)cc1OCC,15.0,0.5,4.3,88.9*,0.9,106.8*,0.666,4.5
O=C(Nc1ccc([N+](=O)[O-])cn1)c1cc(-c2cccc(Cl)c2)nc2ccccc12,10.8,0.9,6.3,67.8*,3.1,37.6,0.222,/
CCOc1ccc(CCNC(=O)CS(=O)Cc2nc(-c3ccccc3C)oc2C)cc1OCC (configuration not stated),/,/,/,61.3*,/,89.4*,-0.186,13.3
FC(F)(F)c1ccc(Cl)c(NC(=S)N/N=C/c2ccccc2C(F)(F)F)c1,-8.9,10.3,0.6,51.6*,0.0,103.8*,0.612,0.8
CCOc1ccc(NC(=O)CCSc2nc3c(c(CC)c2C#N)C(=O)CC(C)(C)C3)cc1,/,-1.6,3.1,55.1*,0.4,86.2*,-0.0553,1.9
COc1cccc(-c2cc(C(=O)Nc3ccccc3)c3ccccc3n2)c1,2.7,/,/,/,/,/,/,/
CCOc1ccc(CCNC(=O)c2cccs2)cc1OCC,-11.3,/,/,75.6*,/,99.5*,-0.446,8.3
